In ChEMBL document CHEMBL6092210, “Synthesis, in vitro and in vivo biological evaluation of novel dual compounds targeting both acetylcholinesterase and serotonergic 5-HT4 receptors with potential interest in the treatment of Alzheimer's disease” (Eur J Med Chem, 2024):
In brackets after ≈: the same amount, converted by molar mass.

Key:
[1] = biological target: T1, Acetylcholinesterase (Homo sapiens, UniProt P22303); test: Inhibition of recombinant human erythrocyte AChE using acetyl-or butyrylthiocholine iodide as substrate at 1 x 10^-5M preincubated for 5 mins followed by substrate addition and measured every min for 10 mins by Ellman's method relative to control; conditions: dose 1.0 10^-5M, time 15.0 min
T1 sequence (P22303 whole entry): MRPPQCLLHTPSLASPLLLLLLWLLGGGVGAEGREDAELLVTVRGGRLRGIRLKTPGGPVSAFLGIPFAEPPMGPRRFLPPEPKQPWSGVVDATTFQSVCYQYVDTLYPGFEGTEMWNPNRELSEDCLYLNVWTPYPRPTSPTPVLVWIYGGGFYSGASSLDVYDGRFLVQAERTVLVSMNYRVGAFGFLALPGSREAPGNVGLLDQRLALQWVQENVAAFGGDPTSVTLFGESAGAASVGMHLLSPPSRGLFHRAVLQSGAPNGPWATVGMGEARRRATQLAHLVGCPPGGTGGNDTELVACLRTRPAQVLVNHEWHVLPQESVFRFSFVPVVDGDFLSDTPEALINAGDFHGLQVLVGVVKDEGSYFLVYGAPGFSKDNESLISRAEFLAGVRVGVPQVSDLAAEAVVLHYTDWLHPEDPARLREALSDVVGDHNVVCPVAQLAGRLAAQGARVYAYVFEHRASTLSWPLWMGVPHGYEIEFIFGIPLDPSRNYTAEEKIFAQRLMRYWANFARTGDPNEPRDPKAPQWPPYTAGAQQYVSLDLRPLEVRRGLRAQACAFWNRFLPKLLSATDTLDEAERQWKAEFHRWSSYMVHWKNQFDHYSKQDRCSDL
Summary of the method: (§1)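 AChE from human erythrocytes (0.05 U final) or recombinant AChE (0.025 U final), diluted in 20 mM HEPES pH 8 with 0.1 % Triton X-100, in an Ellman assay. DTNB is 0.3 mM in phosphate buffer pH 7.4 and compound is in DMSO. Enzyme and compound are preincubated 5 min at 25 °C. Reaction starts with 1 mM acetylthiocholine iodide solution.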

[2] = biological target: T2, 5-hydroxytryptamine receptor 4 (Homo sapiens, UniProt Q13639); test: Inhibition of human recombinant 5HT4 receptor at 1 x 10^-6M incubated for 60 mins relative to control; conditions: dose 1.0 10^-6M
T2 sequence (Q13639 whole entry): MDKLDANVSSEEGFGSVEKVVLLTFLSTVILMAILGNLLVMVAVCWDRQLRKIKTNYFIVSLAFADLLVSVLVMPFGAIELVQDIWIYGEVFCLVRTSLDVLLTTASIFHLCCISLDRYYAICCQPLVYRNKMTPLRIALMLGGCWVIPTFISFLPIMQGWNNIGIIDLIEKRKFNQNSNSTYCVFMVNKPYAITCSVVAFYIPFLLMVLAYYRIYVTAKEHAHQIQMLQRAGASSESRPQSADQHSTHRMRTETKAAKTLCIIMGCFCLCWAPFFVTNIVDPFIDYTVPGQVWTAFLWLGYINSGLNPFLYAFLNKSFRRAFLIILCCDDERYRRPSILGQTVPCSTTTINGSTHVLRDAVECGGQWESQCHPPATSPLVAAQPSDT
Summary of the method: (§2)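 Membranes (2.5 μg protein) from a stable recombinant line expressing h5-HT4(b) receptor. Incubated in duplicate at 25 °C for 60 min with 0.2 nM [3H]-GR113808 in 25 mM Tris pH 7.4, with drug at 10^-6 or 10^-8 M. GF/C filtration; non-specific binding defined with 30 μM serotonin. Ki from five-point inhibition curves, ± SD.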

[3] = biological target: T2, 5-hydroxytryptamine receptor 4; test: Inhibition of human recombinant 5HT4 receptor at 1 x 10^-8M incubated for 60 mins relative to control; conditions: dose 1.0 10^-8M; summary of the method: as §2
[4] = biological target: T1, Acetylcholinesterase; test: Inhibition of recombinant human erythrocyte AChE using acetyl-or butyrylthiocholine iodide as substrate at 1 x 10^-6M preincubated for 5 mins followed by substrate addition and measured every min for 10 mins by Ellman's method relative to control; conditions: dose 1.0 10^-6M, time 15.0 min; summary of the method: as §1
[5] = biological target: T2, 5-hydroxytryptamine receptor 4; test: Binding affinity to human recombinant 5HT4 receptor assessed as inhibition constant incubated for 60 mins
[6] = biological target: T2, 5-hydroxytryptamine receptor 4; test: Partial agonist activity at human recombinant 5HT4 receptor at 1 x 10^-8M incubated for 60 mins; format: functional
[7] = biological target: Cholinesterase (Equus caballus, UniProt P81908); test: Inhibition of equine serum BuChE using Acetyl and butyrylthiocholine iodide as substrate preincubated for 5 mins followed by substrate addition and measured every min for 10 mins by Ellman's method
Cholinesterase, sequence (P81908 whole entry): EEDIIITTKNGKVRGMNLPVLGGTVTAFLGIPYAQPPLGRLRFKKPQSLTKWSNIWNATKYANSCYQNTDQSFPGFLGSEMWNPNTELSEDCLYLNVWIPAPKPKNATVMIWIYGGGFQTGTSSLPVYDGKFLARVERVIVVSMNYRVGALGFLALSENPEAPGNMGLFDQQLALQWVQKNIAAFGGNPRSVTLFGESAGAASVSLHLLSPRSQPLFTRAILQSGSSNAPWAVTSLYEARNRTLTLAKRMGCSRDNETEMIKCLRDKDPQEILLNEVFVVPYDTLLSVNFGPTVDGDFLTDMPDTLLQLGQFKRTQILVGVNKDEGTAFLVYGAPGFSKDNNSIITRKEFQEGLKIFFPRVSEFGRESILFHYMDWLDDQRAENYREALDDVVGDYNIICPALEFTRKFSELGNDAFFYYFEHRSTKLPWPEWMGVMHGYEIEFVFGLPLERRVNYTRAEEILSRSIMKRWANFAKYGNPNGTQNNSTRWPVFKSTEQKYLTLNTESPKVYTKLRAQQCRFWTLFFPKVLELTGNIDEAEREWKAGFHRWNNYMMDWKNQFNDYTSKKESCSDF

[8] = biological target: T2, 5-hydroxytryptamine receptor 4; test: Partial agonist activity at human recombinant 5HT4 receptor expressed in […] cells assessed as cAMP accumulation in presence of serotonin by HTRF analysis; format: functional, cell-based
Summary of the method: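 COS-7 cells grown in DMEM with 10 % dialyzed FCS and transiently transfected with HA-tagged h5-HT4R, then plated at 16,000 cells/well. At 24 h, cells were exposed for 10 min at 37 °C to 5-HT4 ligands in HEPES-buffered saline containing 0.1 % BSA and 0.1 mM RO-20-1724. Cells were lysed with 0.1 % Triton X-100 and cAMP measured by HTRF.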

[9] = Intrinsic solubility of the compound at pH 12 by classical shake-flask method; format: physicochemical; conditions: buffer
Summary of the method: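 Shake-flask method: 1 mg compound in 4 mL pH 12 phosphate buffer with KCl, n = 3. Sonicated, shaken at room temperature for 48 h, centrifuged. Supernatant mixed 1:1 with acetonitrile/DMSO (99:1) and quantified by UV at 326 nm against a four-point calibration curve.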

[10] = Thermodynamic solubility of compound at pH 7.4 by classical shake-flask method; format: physicochemical; conditions: buffer, read-out: Therm_solubility
Summary of the method: (§3)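 Shake-flask thermodynamic solubility (OECD 105, miniaturized). 1 mg of solid added to 4 mL of water or potassium phosphate buffer at pH 7.4 or 12 (n = 3), sonicated and shaken horizontally at room temperature for 48 h. After centrifugation, supernatant was mixed 1:1 with acetonitrile/DMSO and quantified by UV at 326 nm against a four-point calibration curve.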

[11] = Thermodynamic solubility of compound by classical shake-flask method; format: physicochemical; conditions: read-out: Therm_solubility; summary of the method: as §3
[12] = biological target: T3, P-glycoprotein (ABCB1) (Homo sapiens, UniProt P08183); test: Inhibition of P-glycoprotein mediated Rhodamine-123 efflux in human NCI/ADR-RES cells assessed as increase in intracellular fluorescence at 10 uM incubated for 24 hrs relative to control; format: cell-based; conditions: probe Rhodamine-123
T3 sequence (P08183 whole entry): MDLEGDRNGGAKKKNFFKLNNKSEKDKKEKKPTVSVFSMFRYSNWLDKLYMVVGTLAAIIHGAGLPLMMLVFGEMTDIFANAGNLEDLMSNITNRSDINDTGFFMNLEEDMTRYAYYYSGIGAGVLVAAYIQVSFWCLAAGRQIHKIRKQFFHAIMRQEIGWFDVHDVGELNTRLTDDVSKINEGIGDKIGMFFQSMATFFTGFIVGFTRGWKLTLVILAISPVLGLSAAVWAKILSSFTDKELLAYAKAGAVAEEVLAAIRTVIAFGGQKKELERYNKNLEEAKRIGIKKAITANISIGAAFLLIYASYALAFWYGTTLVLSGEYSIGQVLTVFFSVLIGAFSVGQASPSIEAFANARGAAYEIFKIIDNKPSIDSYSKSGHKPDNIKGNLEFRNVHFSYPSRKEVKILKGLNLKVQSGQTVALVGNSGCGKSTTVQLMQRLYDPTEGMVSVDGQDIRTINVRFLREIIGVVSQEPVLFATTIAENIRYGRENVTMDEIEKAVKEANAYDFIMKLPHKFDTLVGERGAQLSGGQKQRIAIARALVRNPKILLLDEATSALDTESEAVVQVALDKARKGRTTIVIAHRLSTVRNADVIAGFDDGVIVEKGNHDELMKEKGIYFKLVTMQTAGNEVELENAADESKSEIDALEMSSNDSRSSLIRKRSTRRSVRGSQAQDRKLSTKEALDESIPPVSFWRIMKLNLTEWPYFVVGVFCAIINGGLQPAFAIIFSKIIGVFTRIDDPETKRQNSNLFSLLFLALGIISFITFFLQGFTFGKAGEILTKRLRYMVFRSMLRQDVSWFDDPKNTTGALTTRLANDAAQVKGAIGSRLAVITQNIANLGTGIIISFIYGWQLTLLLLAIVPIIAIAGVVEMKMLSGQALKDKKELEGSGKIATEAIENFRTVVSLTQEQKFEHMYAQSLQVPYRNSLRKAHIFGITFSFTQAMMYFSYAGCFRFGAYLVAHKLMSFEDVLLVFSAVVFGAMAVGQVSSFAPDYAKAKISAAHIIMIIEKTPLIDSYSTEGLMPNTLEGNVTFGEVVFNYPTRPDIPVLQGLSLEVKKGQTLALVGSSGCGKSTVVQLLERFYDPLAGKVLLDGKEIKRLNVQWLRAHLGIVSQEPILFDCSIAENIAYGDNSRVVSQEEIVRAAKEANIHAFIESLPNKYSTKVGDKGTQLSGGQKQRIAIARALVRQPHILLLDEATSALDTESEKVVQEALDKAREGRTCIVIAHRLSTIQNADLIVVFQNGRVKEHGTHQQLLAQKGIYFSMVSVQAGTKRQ
Summary of the method: (§4)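 NCI/ADR-RES cells in RPMI with 10 % FCS, seeded 24 h before the assay. […] Washed three times, lysed in Tris/SDS, fluorescence read (ex 507/em 528 nm). Cyclosporin A as positive control.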

[13] = biological target: T3, P-glycoprotein (ABCB1); test: Inhibition of P-glycoprotein mediated Rhodamine-123 efflux in human NCI/ADR-RES cells assessed as increase in intracellular fluorescence at 1 uM incubated for 24 hrs relative to control; format: cell-based; conditions: probe Rhodamine-123; summary of the method: as §4
[14] = Cytotoxicity against human MRC5 cells assessed as growth inhibition at 10 uM incubated for 72 hrs by MTS assay relative to control; format: toxicity, cell-based; conditions: read-out: Activity
Summary of the method: (§5)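 MRC5-SV2 cells in D-MEM with 10 % FCS, treated 24 h after plating with compound from DMSO stock (DMSO 1 % final). After 72 h, MTS added for 3 h at 37 °C and absorbance read at 490 nm. Growth inhibition = (1 − OD treated/OD control) × 100, triplicate experiments.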

[15] = Cytotoxicity against human MRC5 cells assessed as growth inhibition at 1 uM incubated for 72 hrs by MTS assay relative to control; format: toxicity, cell-based; conditions: read-out: Activity; summary of the method: as §5
[16] = Mutagenicity in Salmonella typhimurium TA97a by Ames test; format: toxicity; conditions: salmonella enterica subsp. enterica serovar typhimurium
Summary of the method: (§6)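 Semi-quantitative spot test with S. typhimurium TA97a, TA98, TA100 and TA102, with and without S9 mix.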

[17] = Mutagenicity in Salmonella typhimurium TA98 by Ames test; format: toxicity; conditions: salmonella enterica subsp. enterica serovar typhimurium; summary of the method: as §6
[18] = Mutagenicity in Salmonella typhimurium TA100 by Ames test; format: toxicity; conditions: salmonella enterica subsp. enterica serovar typhimurium; summary of the method: as §6
[19] = Mutagenicity in Salmonella typhimurium TA102 by Ames test; format: toxicity; conditions: salmonella enterica subsp. enterica serovar typhimurium; summary of the method: as §6
[20] = Oral bioavailability in Wistar rat at 1 to 9 mg/kg; format: ADME, organism-based; conditions: in vivo, dose 1-9 mg/kg
Summary of the method: (§7)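 Oral doses of 1, 3 and 9 mg/kg alongside iv and ip dosing, in 0.9 % saline, n = 3 per dose. Terminal plasma under isoflurane at six time points, UHPLC–MS/MS quantification. Bioavailability from non-compartmental AUCs, with the methods giving F = (AUCpo/AUCip) × (Doseip/Dosepo).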

[21] = Oral bioavailability in C57BL6 mouse at 1 to 9 mg/kg; format: ADME, organism-based; conditions: in vivo, dose 1-9 mg/kg; summary of the method: as §7
[22] = AUC in Wistar rat at 3 mg/kg, ip; format: ADME, organism-based; conditions: in vivo
Summary of the method: (§8)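 Single ip dose in 0.9 % saline (10 mL/kg mouse, 2 mL/kg rat), n = 3 per dose. CSF from cisterna magna and cardiac-puncture blood taken under isoflurane at six time points. Protein precipitation, then UHPLC–MS/MS (LLOQ 1 ng/mL). AUC0–∞ by linear trapezoidal non-compartmental analysis.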

[23] = AUC in C57BL6 mouse at 3 mg/kg, ip; format: ADME, organism-based; conditions: in vivo; summary of the method: as §8
[24] = biological target: T1, Acetylcholinesterase; test: Inhibition of recombinant human erythrocyte AChE using acetyl-or butyrylthiocholine iodide as substrate preincubated for 5 mins followed by substrate addition and measured every min for 10 mins by Ellman's method

## COc1cc(N)ccc1C(=O)CCC1CCN(CC2CCCCC2)CC1
[1]
  inhibition: 97%
[2]
  inhibition: 96%
[3]
  inhibition: 10%

## COc1cc(NC(C)=O)c(Cl)cc1C(=O)CCC1CCN(CC2CCCCC2)CC1
[4]
  inhibition: 98%
[2]
  inhibition: 94%
[3]
  inhibition: 1%
[5]
  Ki: 270 nM

## COc1cc(N)c(Cl)cc1C(=O)CCC1CCN(CC2CCCCC2)CC1
[4]; tested as the 2H-labelled form
  inhibition: 92%
[2]; tested as the 2H-labelled form
  inhibition: 98%
[3]; tested as the 2H-labelled form
  inhibition: 29%

## COc1cc(N)c(F)cc1C(=O)CCC1CCN(CC2CCCCC2)CC1
[6]
  Ki: 9.6 nM
[7]
  IC50: 6200 nM
[8]
  EC50: 1.3 nM
[9]
  solubility thermodynamic: 2 µM (≈ 0.753 µg/mL)
[10]
  solubility thermodynamic: 104 µM (≈ 39.2 µg/mL)
[11]
  solubility thermodynamic: 444 µM (≈ 167 µg/mL)
[12]
  inhibition at 24 h, 10 µM: 111%
[13]
  inhibition at 24 h, 1 µM: 125%
[14]
  inhibition at 72 h, 10 µM: 0%
[15]
  inhibition at 72 h, 1 µM: 0%
[16]
  Activity: Non-toxic
[17]
  Activity: Non-toxic
[18]
  Activity: Non-toxic
[19]
  Activity: Non-toxic
[20]
  bioavailability: 3.6%
[21]
  bioavailability: 12.4%
[22]
  AUC: 9.26 ng·h/mL
[23]
  AUC: 7.66 ng·h/mL

## CC(=O)Nc1cc(O)c(C(=O)CCC2CCN(CC3CCCCC3)CC2)cc1Cl
[4]
  inhibition: 94%
[24]
  IC50: 57.3 nM
[2]
  inhibition: 47%
[3]
  inhibition: 8%

## Nc1cc(OCCF)c(C(=O)CCC2CCN(CC3CCCCC3)CC2)cc1Cl
[4]
  inhibition: 60%
[2]
  inhibition: 102%
[3]
  inhibition: 78%

## Nc1cc(O)c(C(=O)CCC2CCN(CC3CCCCC3)CC2)cc1Cl
[4]
  inhibition: 93%
[2]
  inhibition: 96%
[3]
  inhibition: 3%

## Nc1cc(OCCF)c(C(=O)CCC2CCN(CC3CCCCC3)CC2)cc1I
[4]
  inhibition: 45%
[2]
  inhibition: 101%
[3]
  inhibition: 22%
[5]
  Ki: 521 nM

## CCOc1cc(N)c(Cl)cc1C(=O)CCC1CCN(CC2CCCCC2)CC1
[4]
  inhibition: 69%
[2]
  inhibition: 103%
[3]
  inhibition: 86%

## CCOc1cc(N)c(I)cc1C(=O)CCC1CCN(CC2CCCCC2)CC1
[4]
  inhibition: 51%
[2]
  inhibition: 103%
[3]
  inhibition: 65%
[5]
  Ki: 86 nM

## Nc1ccc(C(=O)CCC2CCN(CC3CCCCC3)CC2)cc1Cl
[4]
  inhibition: 96%
[24]
  IC50: 49.7 nM
[2]
  inhibition: 97%
[3]
  inhibition: 10%
